Measurements of several laboratories.
Read-out: cell growth or viability

| Structure (SMILES) | cell line | assay | setting | quantity | result |
| --- | --- | --- | --- | --- | --- |
| O=c1[nH]ncc(NN=Cc2cn(-c3ccccc3)nc2-c2cc3ccccc3oc2=O)c1Cl | Jurkat |  | 48 h | CC50 | > 40 µM |
| Cc1nc(NC(=O)N2CCC[C@H]2C(N)=O)sc1-c1ccnc(C(C)(C)C(F)(F)F)c1 | TCC-SUP | ATP luminescence | 5 days | EC50 | 3.07 µM |
| Nc1nc(S)nc(O)c1N=Cc1cn(-c2ccccc2)nc1-c1ccccc1 | Jurkat |  | 48 h | CC50 | 17.3 µM |
| Cc1ncsc1-c1ccc([C@H](C)NC(=O)[C@@H]2C[C@@H](O)CN2C(=O)[C@@H](NC(=O)CCCS(=O)(=O)NC(=O)c2nc(N3CCc4cccc(C(=O)Nc5nc6ccccc6s5)c4C3)ccc2-c2cnn(CC34CC5CC(CC(C5)C3)C4)c2C)C(C)(C)C)cc1 | MOLT-4 | MTS | 48 h | IC50 | 0.0083 µM |
| Nc1nc(S)nc(O)c1N=Cc1cn(-c2ccccc2)nc1-c1ccc([N+](=O)[O-])cc1 | Jurkat |  | 48 h | CC50 | > 40 µM |
| Cc1ncsc1-c1ccc([C@@H](C)NC(=O)[C@H]2C[C@H](O)CN2C(=O)[C@H](NC(=O)CCCCNC(=O)C23CC4CC(CC(Cn5ncc(-c6ccc(N7CCc8cccc(C(=O)Nc9nc%10ccccc%10s9)c8C7)nc6C(=O)O)c5C)(C4)C2)C3)C(C)(C)C)cc1 | MOLT-4 | MTS | 48 h | IC50 | > 1 µM |
| Cc1nc(Nc2ncc(C(=O)Nc3c(C)cccc3Cl)s2)cc(N2CC[C@H](O)C2)n1 | Jurkat | ATP luminescence | 10 µM, 72 h | inhibition | 47% |
| Cc1c(-c2ccc(N3CCc4cccc(C(=O)Nc5nc6ccccc6s5)c4C3)nc2C(=O)O)cnn1CC12CC3CC(CC(C3)C1)C2 | MOLT-4 | MTS | 48 h | IC50 | 0.0021 µM |
| N#CSCc1cc(=O)oc2cc(O)ccc12 | T47D | SRB |  | GI50 | 5.9 µM |
| O=C(C[C@@H](C(F)F)n1ccc(F)n1)N1CCC(O)(Cn2cnc3c(cnn3-c3ccc(F)cc3)c2=O)CC1 | LNCaP | CCK-8 | 1.524 nM | viability | 90% |
| C=C(NC(=O)C(=C)NC(=O)c1csc(C2=N[C@@H]3c4csc(n4)[C@H]4NC(=O)c5csc(n5)[C@H]([C@](C)(O)[C@@H](C)O)NC(=O)[C@H]5CSC(=N5)/C(=C/C)NC(=O)[C@H]([C@@H](C)O)NC(=O)c5csc(n5)[C@]3(CC2)NC(=O)[C@H](C)NC(=O)C(=C)NC(=O)[C@H](C)NC(=O)[C@H]([C@@H](C)CC)N[C@@H]2C=Cc3c([C@H](C)O)cc(nc3[C@H]2O)C(=O)O[C@@H]4C)n1)C(N)=O | LNCaP |  |  | EC50 | 4.4 µM |
| Cc1ccc(-c2nn(-c3ccccc3)cc2C=Nc2c(N)nc(S)nc2O)cc1 | Jurkat |  | 48 h | CC50 | 13.1 µM |
| Cc1ncsc1-c1ccc([C@H](C)NC(=O)[C@@H]2C[C@@H](O)CN2C(=O)[C@@H](NC(=O)CCCCS(=O)(=O)NC(=O)c2nc(N3CCc4cccc(C(=O)Nc5nc6ccccc6s5)c4C3)ccc2-c2cnn(CC34CC5CC(CC(C5)C3)C4)c2C)C(C)(C)C)cc1 | MOLT-4 | MTS | 48 h | IC50 | 0.0084 µM |
| Cc1cc(=O)oc2cc(OCCCCSC#N)ccc12 | T47D | SRB |  | GI50 | 2.5 µM |
